Laboratory results: ChEMBL document CHEMBL1777718, “Synthesis and cytotoxicity of 17a-aza-D-homo-androster-17-one derivatives” (Bioorg Med Chem Lett, 2011)

system: not listed separately; assay: Cytotoxicity against human SMMC-7404 cells assessed as reduction in optical density by MTT assay relative to control; format: functional, cell-based
In short: (§1)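 MTT assay read as optical density. IC50 is the concentration that cut optical density of treated cells by 50% relative to untreated cells. Values are means of three independent determinations.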

| SMILES | IC50 [µM] |
| --- | --- |
| C[C@]12CCC(O)C=C1C(O)C[C@@H]1[C@@H]2CC[C@]2(C)NC(=O)CC[C@@H]12 (stereo partly drawn) | > 200 |
| C[C@]12CC/C(=N/O)C=C1/C(=N\O)C[C@@H]1[C@@H]2CC[C@]2(C)NC(=O)CC[C@@H]12 | > 200 |
| C[C@]12CCC(=O)CC1C(=O)C[C@@H]1[C@@H]2CC[C@]2(C)NC(=O)CC[C@@H]12 (stereo partly drawn) | 60.8 |
| C[C@]12CC[C@H](O)CC1=CC[C@@H]1[C@@H]2CC[C@]2(C)NC(=O)CC[C@@H]12 | > 200 |
| CC(=O)O[C@H]1CC[C@@]2(C)C(=CC[C@@H]3[C@@H]2CC[C@]2(C)NC(=O)CC[C@@H]32)C1 | > 200 |
| C[C@]12CCC(=O)C=C1C(=O)C[C@@H]1[C@@H]2CC[C@]2(C)NC(=O)CC[C@@H]12 | > 200 |
| C[C@]12CC/C(=N\NC(N)=S)C=C1/C(=N\NC(N)=S)C[C@@H]1[C@@H]2CC[C@]2(C)NC(=O)CC[C@@H]12 | 80.5 |
| C[C@]12CC/C(=N/O)CC1/C(=N\O)C[C@@H]1[C@@H]2CC[C@]2(C)NC(=O)CC[C@@H]12 (stereo partly drawn) | 184 |
| C[C@]12CCC(O)CC1C(O)C[C@@H]1[C@@H]2CC[C@]2(C)NC(=O)CC[C@@H]12 (stereo partly drawn) | 124 |

system: HeLa; assay: Cytotoxicity against human HeLa cells assessed as reduction in optical density by MTT assay relative to control; format: functional, cell-based; in short: as §1

| SMILES | IC50 [µM] |
| --- | --- |
| C[C@]12CCC(O)C=C1C(O)C[C@@H]1[C@@H]2CC[C@]2(C)NC(=O)CC[C@@H]12 (stereo partly drawn) | 18.8 |
| C[C@]12CC/C(=N/O)C=C1/C(=N\O)C[C@@H]1[C@@H]2CC[C@]2(C)NC(=O)CC[C@@H]12 | 15.1 |
| C[C@]12CCC(=O)CC1C(=O)C[C@@H]1[C@@H]2CC[C@]2(C)NC(=O)CC[C@@H]12 (stereo partly drawn) | 53.6 |
| C[C@]12CC[C@H](O)CC1=CC[C@@H]1[C@@H]2CC[C@]2(C)NC(=O)CC[C@@H]12 | 65.9 |
| CC(=O)O[C@H]1CC[C@@]2(C)C(=CC[C@@H]3[C@@H]2CC[C@]2(C)NC(=O)CC[C@@H]32)C1 | 37.6 |
| C[C@]12CCC(=O)C=C1C(=O)C[C@@H]1[C@@H]2CC[C@]2(C)NC(=O)CC[C@@H]12 | 102 |
| C[C@]12CC/C(=N\NC(N)=S)C=C1/C(=N\NC(N)=S)C[C@@H]1[C@@H]2CC[C@]2(C)NC(=O)CC[C@@H]12 | 28.8 |
| C[C@]12CC/C(=N/O)CC1/C(=N\O)C[C@@H]1[C@@H]2CC[C@]2(C)NC(=O)CC[C@@H]12 (stereo partly drawn) | 75.7 |
| C[C@]12CCC(O)CC1C(O)C[C@@H]1[C@@H]2CC[C@]2(C)NC(=O)CC[C@@H]12 (stereo partly drawn) | 14 |
